From ChEMBL document CHEMBL2163276, “A peptide nucleic acid-aminosugar conjugate targeting transactivation response element of HIV-1 RNA genome shows a high bioavailability in human cells and strongly inhibits tat-mediated transactivation of HIV-1 transcription” (J Med Chem, 2012)
Calls of active or inactive are those of the source. No cut-off for these calls is given here.

How the values were obtained:
CCRF-CEM [1] = test: Cellular uptake in human CEM cells at 2 uM after overnight incubation; format: ADME, cell-based
Nucleic Acid [2] = test: Inhibition of HIV1 transactivation response element RNA-mediated LTR expression transfected in human CEM cells coexpressing CMV-Tat at 1 and 2 uM after 24 hrs by luciferase reporter gene assay; format: cell-based; details: Human immunodeficiency virus 1; CCRF-CEM
In short: (§1)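 CEM cells (0.5×10^6/well) transfected with pHIV-1 LTR-Luc (2 µg) and pRL-SV40 (500 ng), with or without pCMV-Tat (2 µg). Conjugates added 2 h later, and cells grown in RPMI/10% FBS at 37 °C. At 24 h, dual-luciferase read-out; firefly normalised to Renilla and expressed as % of untreated cells. Mean ± SEM of two independent experiments.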

CCRF-CEM [3] = test: Cellular uptake in human CEM cells at 1 uM after 12 hrs by confocal microscopic analysis; format: ADME, cell-based
In short: (§2)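 CEM cells incubated 12 h with FITC-labelled conjugate (0.5 and 1 µM) or with 1 µM FITC-labelled naked PNA. Cells then washed, nuclei DAPI-stained, and imaged by confocal microscopy with FITC read at 488 nm.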

CCRF-CEM [4] = test: Cellular uptake in human CEM cells at 0.5 uM after 12 hrs by confocal microscopic analysis; format: ADME, cell-based; in short: as §2
CCRF-CEM [5] = test: Cellular uptake in human CEM cells at 0.2 uM within 14 hrs by FACS analysis; format: ADME, cell-based
In short: (§3)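 CEM cells taken in log phase and resuspended at 0.5×10^6 cells/mL in RPMI with 2% FBS, preincubated 30 min at 37 °C. Fluorescein-labelled conjugate added at 50 nM–1 µM and incubated. Cells harvested at 30 min, 3 h and 14 h, washed in PBS and scored for FITC-positive cells by FACScan, with propidium iodide (1 µg/mL) to exclude dead cells.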

[6] = Cellular uptake in human Huh7.5 cells at 1 uM after 10 hrs by DAPI/WGA-Rhodamine-staining based confocal microscopic analysis in presence of chloroquine; format: ADME, cell-based; details: huh-7, 10 h
In short: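 Huh7.5 cells incubated with 1 µM FITC-labelled conjugate, with or without the endosome disruptor chloroquine, for 10 h. Cells then PBS-washed, fixed in 4% paraformaldehyde, stained with WGA-rhodamine (membrane glycoproteins) and DAPI (nuclei), and imaged by confocal microscopy, FITC at 488 nm.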

CCRF-CEM [7] = test: Cellular uptake in human CEM cells at 0.2 uM within 30 mins by FACS analysis; format: ADME, cell-based; details: 0.5 h; in short: as §3
CCRF-CEM [8] = test: Cellular uptake in human CEM cells at 0.3 uM within 14 hrs by FACS analysis; format: ADME, cell-based; in short: as §3
CCRF-CEM [9] = test: Cellular uptake in human CEM cells up to 14 hrs by FACS analysis at 4 degC; format: ADME, cell-based; in short: as §3
[10] = Cytotoxicity against human CEM cells assessed as cell viability at 0.2 to 1 uM by propidium iodide-staining based flow cytometric analysis; details: CCRF-CEM cells, read-out: Activity
In short: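 CEM cells exposed to labelled conjugate at 0.2–1 µM under uptake-assay conditions. Viability scored by propidium iodide exclusion during flow cytometry.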

CCRF-CEM [11] = test: Cellular uptake in human CEM cells up to 14 hrs by FACS analysis at 37 degC; format: ADME, cell-based; in short: as §3
CCRF-CEM [12] = test: Cellular uptake in human CEM cells at 50 nM to 1 uM by FACS analysis; format: ADME, cell-based; details: 0.05 µM, TDE = time-dependent effect; in short: as §3
CCRF-CEM [13] = test: Cellular uptake in human CEM cells up to 14 hrs by FACS analysis; format: ADME, cell-based; in short: as §3
Nucleic Acid [14] = test: Binding affinity to HIV1 32-P labeled transactivation response element RNA assessed as gel mobility shift at compound:RNA ratio of 0.5:1 after 1 hr by gel mobility shift assay; format: nucleic-acid assay; details: Human immunodeficiency virus 1
In short: (§4)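 10 nM 32P-labelled 82-nt TAR RNA run-off transcript (T7) incubated with conjugate in 50 mM Tris-HCl pH 7.8, 60 mM KCl, 5 mM MgCl2, 1 h at room temperature. Molar ratios of conjugate to RNA were 0–5.0. Samples were run on native 8% polyacrylamide gel in TBE, 100 V, 4 h, room temperature, then PhosphorImager read-out.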

[15] = Chemical stability of the compound in aqueous HCl solution after 3 days by HPLC analysis; format: physicochemical; details: buffer, 72 h
In short: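 Conjugate held in 0.1 M aqueous HCl at 37 °C for 3 days. HPLC retention time compared with untreated sample.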

Nucleic Acid [16] = test: Binding affinity to HIV1 32-P labeled transactivation response element RNA at compound:RNA ratio of 1:1 after 1 hr by gel mobility shift assay; format: nucleic-acid assay; details: Human immunodeficiency virus 1; in short: as §4
Nucleic Acid [17] = test: Effect on HIV1 transactivation response element RNA-mediated LTR expression transfected in human CEM cells at 0.1 to 2 uM after 24 hrs by luciferase reporter gene assay; format: cell-based; details: Human immunodeficiency virus 1, CCRF-CEM; in short: as §1
CCRF-CEM [18] = test: Cytotoxicity against human CEM cells assessed as inhibition of [3H]thymidine incorporation at 0.1 and 0.5 mM after 48 hrs by scintillation counting; format: cell-based
In short: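 CEM cells grown with conjugate (0.1 and 0.5 mM, dissolved in DMSO; final DMSO 5%) plus [methyl-3H]thymidine 5 µCi/mL for 48 h. Nucleic acids lysed with 1% NP-40, TCA-precipitated onto glass-fibre filters and scintillation counted. Results given as % of DMSO control, from three independent experiments.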

Nucleic Acid [19] = test: Inhibition of HIV1 transactivation response element RNA-mediated LTR expression transfected in human CEM cells coexpressing CMV-Tat at 1 uM after 24 hrs by luciferase reporter gene assay; format: cell-based; details: Human immunodeficiency virus 1, CCRF-CEM; in short: as §1
Nucleic Acid [20] = test: Induction of HIV1 transactivation response element RNA cleavage; format: nucleic-acid assay; details: Human immunodeficiency virus 1
Nucleic Acid [21] = test: Inhibition of HIV1 transactivation response element RNA-mediated LTR expression transfected in human CEM cells coexpressing CMV-Tat at 0.1 to 2 uM after 24 hrs by luciferase reporter gene assay; format: cell-based; details: Human immunodeficiency virus 1, CCRF-CEM; in short: as §1
Nucleic Acid [22] = test: Inhibition of transactivation response element RNA-mediated transcription in HIV1 pseudovirions infected in human CEM cells assessed as reduction in luciferase activity at 800 nM incubated 48 hrs post-infection measured after 72 hrs by reporter gene assay; format: cell-based; details: Human immunodeficiency virus 1, CCRF-CEM
In short: (§5)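 CEM 12D7 cells (1×10^6 in 1 mL) infected 2 h with VSV-G-pseudotyped NL4-3.Luc.R-E- virions (14 ng p24), washed and cultured. Conjugate added 48 h post-infection. After 76 h, cells lysed and firefly luciferase measured; IC50 calculated. Mean of two independent experiments.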

Nucleic Acid [23] = test: Inhibition of transactivation response element RNA-mediated transcription in HIV1 pseudovirions infected in human CEM cells assessed as reduction in luciferase activity incubated 48 hrs post-infection measured after 72 hrs by reporter gene assay; format: cell-based; in short: as §5
Nucleic Acid [24] = test: Induction of HIV1 transactivation response element RNA cleavage in presence of metal ion; format: nucleic-acid assay; details: Human immunodeficiency virus 1
[25] = Human immunodeficiency virus 1, CCRF-CEM

Cc1cn(CC(=O)N(CCNC(=O)CN(CCNC(=O)CN(CCNC(=O)CN(CCNC(=O)CN(CCNC(=O)CN(CCNC(=O)CN(CCNC(=O)CN(CCNC(=O)CN(CCNC(=O)CN(CCNC(=O)CN(CCNC(=O)CN(CCNC(=O)CN(CCNC(=O)CN(CCNC(=O)CN(CCNC(=O)CN(CCNC(=O)CCC(=O)NCCCCCCO[C@@H]2[C@@H](O)[C@H](N)C[C@H](N)[C@H]2O[C@H]2O[C@H](CN)[C@@H](O)[C@H](O)[C@H]2N)C(=O)Cn2cc(C)c(=O)[nH]c2=O)C(=O)Cn2ccc(N)nc2=O)C(=O)Cn2ccc(N)nc2=O)C(=O)Cn2ccc(N)nc2=O)C(=O)Cn2cnc3c(N)ncnc32)C(=O)Cn2cnc3c(=O)[nH]c(N)nc32)C(=O)Cn2cnc3c(=O)[nH]c(N)nc32)C(=O)Cn2ccc(N)nc2=O)C(=O)Cn2cc(C)c(=O)[nH]c2=O)C(=O)Cn2ccc(N)nc2=O)C(=O)Cn2cnc3c(N)ncnc32)C(=O)Cn2cnc3c(=O)[nH]c(N)nc32)C(=O)Cn2cnc3c(N)ncnc32)C(=O)Cn2cc(C)c(=O)[nH]c2=O)C(=O)Cn2ccc(N)nc2=O)CC(N)=O)c(=O)[nH]c1=O
Drug uptake (CCRF-CEM [1]): 30%

Cc1cn(CC(=O)N(CCNC(=O)CN(CCNC(=O)CN(CCNC(=O)CN(CCNC(=O)CN(CCNC(=O)CN(CCNC(=O)CN(CCNC(=O)CN(CCNC(=O)CN(CCNC(=O)CN(CCNC(=O)CN(CCNC(=O)CN(CCNC(=O)CN(CCNC(=O)CN(CCNC(=O)CN(CCNC(=O)CN(CCN)C(=O)Cn2cc(C)c(=O)[nH]c2=O)C(=O)Cn2ccc(N)nc2=O)C(=O)Cn2ccc(N)nc2=O)C(=O)Cn2ccc(N)nc2=O)C(=O)Cn2cnc3c(N)ncnc32)C(=O)Cn2cnc3c(=O)[nH]c(N)nc32)C(=O)Cn2cnc3c(=O)[nH]c(N)nc32)C(=O)Cn2ccc(N)nc2=O)C(=O)Cn2cc(C)c(=O)[nH]c2=O)C(=O)Cn2ccc(N)nc2=O)C(=O)Cn2cnc3c(N)ncnc32)C(=O)Cn2cnc3c(=O)[nH]c(N)nc32)C(=O)Cn2cnc3c(N)ncnc32)C(=O)Cn2cc(C)c(=O)[nH]c2=O)C(=O)Cn2ccc(N)nc2=O)CC(N)=O)c(=O)[nH]c1=O
inhibition (Nucleic Acid [2]): inactive

Cc1cn(CC(=O)N(CCN)CC(=O)NCCN(CC(=O)NCCN(CC(=O)NCCN(CC(=O)NCCN(CC(=O)NCCN(CC(=O)NCCN(CC(=O)NCCN(CC(=O)NCCN(CC(=O)NCCN(CC(=O)NCCN(CC(=O)NCCN(CC(=O)NCCN(CC(=O)NCCN(CC(=O)NCCN(CC(=O)NCCN(CC(=O)N[C@@H](CCCCNC(=S)Nc2ccc(-c3c4ccc(=O)cc-4oc4cc(O)ccc34)c(C(=O)O)c2)C(N)=O)C(=O)Cn2cc(C)c(=O)[nH]c2=O)C(=O)Cn2ccc(N)nc2=O)C(=O)Cn2cc(C)c(=O)[nH]c2=O)C(=O)Cn2cnc3c(N)ncnc32)C(=O)Cn2cnc3c(=O)[nH]c(N)nc32)C(=O)Cn2cnc3c(N)ncnc32)C(=O)Cn2ccc(N)nc2=O)C(=O)Cn2cc(C)c(=O)[nH]c2=O)C(=O)Cn2ccc(N)nc2=O)C(=O)Cn2cnc3c(=O)[nH]c(N)nc32)C(=O)Cn2cnc3c(=O)[nH]c(N)nc32)C(=O)Cn2cnc3c(N)ncnc32)C(=O)Cn2ccc(N)nc2=O)C(=O)Cn2ccc(N)nc2=O)C(=O)Cn2ccc(N)nc2=O)c(=O)[nH]c1=O
Drug uptake (CCRF-CEM [3]): Not Active

CO[C@H]1O[C@H](CN)[C@@H](OCCCCCC(=O)NCCN(CC(=O)NCCN(CC(=O)NCCN(CC(=O)NCCN(CC(=O)NCCN(CC(=O)NCCN(CC(=O)NCCN(CC(=O)NCCN(CC(=O)NCCN(CC(=O)NCCN(CC(=O)NCCN(CC(=O)NCCN(CC(=O)NCCN(CC(=O)NCCN(CC(=O)NCCN(CC(=O)NCCN(CC(=O)N[C@@H](CCCCNC(=S)Nc2ccc(-c3c4ccc(=O)cc-4oc4cc(O)ccc34)c(C(=O)O)c2)C(N)=O)C(=O)Cn2cc(C)c(=O)[nH]c2=O)C(=O)Cn2ccc(N)nc2=O)C(=O)Cn2cc(C)c(=O)[nH]c2=O)C(=O)Cn2cnc3c(N)ncnc32)C(=O)Cn2cnc3c(=O)[nH]c(N)nc32)C(=O)Cn2cnc3c(N)ncnc32)C(=O)Cn2ccc(N)nc2=O)C(=O)Cn2cc(C)c(=O)[nH]c2=O)C(=O)Cn2ccc(N)nc2=O)C(=O)Cn2cnc3c(=O)[nH]c(N)nc32)C(=O)Cn2cnc3c(=O)[nH]c(N)nc32)C(=O)Cn2cnc3c(N)ncnc32)C(=O)Cn2ccc(N)nc2=O)C(=O)Cn2ccc(N)nc2=O)C(=O)Cn2ccc(N)nc2=O)C(=O)Cn2cc(C)c(=O)[nH]c2=O)[C@H](O)[C@H]1N
Drug uptake (CCRF-CEM [4]): 90%
Drug uptake (CCRF-CEM [5]): 85%
Drug uptake [6]: Active
Drug uptake (CCRF-CEM [7]): 10%
Drug uptake (CCRF-CEM [8]): 100%
Drug uptake (CCRF-CEM [9]): Active
viability at 1 µM [10]: > 95%
Drug uptake (CCRF-CEM [3]): 99%
Drug uptake (CCRF-CEM [11]): Active
Drug uptake (CCRF-CEM [12]): tde
Drug uptake (CCRF-CEM [13]): Dose-dependent effect

CO[C@H]1O[C@H](CN)[C@@H](OCCCCCC(=O)NCCN(CC(=O)NCCN(CC(=O)NCCN(CC(=O)NCCN(CC(=O)NCCN(CC(=O)NCCN(CC(=O)NCCN(CC(=O)NCCN(CC(=O)NCCN(CC(=O)NCCN(CC(=O)NCCN(CC(=O)NCCN(CC(=O)NCCN(CC(=O)NCCN(CC(=O)NCCN(CC(=O)NCCN(CC(N)=O)C(=O)Cn2cc(C)c(=O)[nH]c2=O)C(=O)Cn2ccc(N)nc2=O)C(=O)Cn2cc(C)c(=O)[nH]c2=O)C(=O)Cn2cnc3c(N)ncnc32)C(=O)Cn2cnc3c(=O)[nH]c(N)nc32)C(=O)Cn2cnc3c(N)ncnc32)C(=O)Cn2ccc(N)nc2=O)C(=O)Cn2cc(C)c(=O)[nH]c2=O)C(=O)Cn2ccc(N)nc2=O)C(=O)Cn2cnc3c(=O)[nH]c(N)nc32)C(=O)Cn2cnc3c(=O)[nH]c(N)nc32)C(=O)Cn2cnc3c(N)ncnc32)C(=O)Cn2ccc(N)nc2=O)C(=O)Cn2ccc(N)nc2=O)C(=O)Cn2ccc(N)nc2=O)C(=O)Cn2cc(C)c(=O)[nH]c2=O)[C@H](O)[C@H]1N
Activity (Nucleic Acid [14]): 50%
Stability [15]: Stable
Activity (Nucleic Acid [16]): Active
Activity (Nucleic Acid [17]): inactive
Activity (CCRF-CEM [18]): Non-toxic
inhibition (Nucleic Acid [19]): 75%
Activity (Nucleic Acid [20]): inactive
inhibition (Nucleic Acid [21]): Active
inhibition (Nucleic Acid [22]): 50%
IC50 (Nucleic Acid [23]; [25]): 0.8 µM
inhibition (Nucleic Acid [23]; [25]): Dose-dependent effect
Activity (Nucleic Acid [24]): inactive
